According to paper PMC8246884 (Journal of Medical Virology, 2020):

Columns and labels:
[1] = test system: HCV; conditions: cited from earlier work
[2] = Plasma pharmacokinetics on Day 14; assay type: in vivo, human; conditions: Day 14, coadministered with CDI‐31244
Method in brief: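 Treatment-naïve adults with chronic genotype 1 HCV and no cirrhosis took oral drugs once daily for 2 weeks: a nucleotide/NS5A inhibitor combination tablet (400 mg/100 mg) plus a non-nucleoside inhibitor, 400 mg as capsules. Plasma was sampled before the first dose on Day 1 and at 0, 1, 2, 4, 6, 8, 12 and 24 h after the Day 14 dose. Validated LC-MS/MS; per-patient non-compartmental Cmax, Cmin, tmax, AUC0–24; descriptive statistics.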

| Exposure [2] | SMILES | HCV RNA viral load reduction [1] |
| --- | --- | --- |
|  | COc1c(-c2ccc3cc(NS(C)(=O)=O)ccc3c2)cc(-n2ccc(=O)[nH]c2=O)cc1C(C)(C)C [dasabuvir] | 0.95 log10 |
| consistent with reported values | COC[C@H]1C[C@@H](c2ncc(-c3ccc4c(c3)COc3cc5c(ccc6nc([C@@H]7CC[C@H](C)N7C(=O)[C@@H](NC(=O)OC)C(C)C)[nH]c65)cc3-4)[nH]2)N(C(=O)[C@H](NC(=O)OC)c2ccccc2)C1 [velpatasvir] |  |
| consistent with reported values | C[C@@]1(F)[C@H](O)[C@@H](CO)O[C@H]1n1ccc(=O)[nH]c1=O [GS‐331007] |  |
| consistent with reported values | CC(C)OC(=O)[C@H](C)N[P@](=O)(OC[C@H]1O[C@@H](n2ccc(=O)[nH]c2=O)[C@](C)(F)[C@@H]1O)Oc1ccccc1 [sofosbuvir] |  |
